Experimental data taken from ChEMBL document CHEMBL4014276, “Diphenylurea derivatives for combating methicillin- and vancomycin-resistant Staphylococcus aureus” (Eur J Med Chem, 2017).
≈ marks a conversion by molar mass, not a printed value. Calls of active or inactive are those of the source. The rule behind the calls is not given here.

Legend:
[1] = tested on: Staphylococcus aureus; assay: Antibacterial activity against methicillin-resistant Staphylococcus aureus USA200 NRS383 clinical isolate preincubated followed by bacterial subculturing for 2 weeks; format: functional
[2] = tested on: Staphylococcus aureus; assay: Antibacterial activity against Staphylococcus aureus RN4220 NRS107 clinical isolate after 20 hrs by broth microdilution method; format: functional; settings: RN4220 NRS107, 20 h
Outline: (§1)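 CLSI broth microdilution in cation-adjusted Mueller Hinton broth; compounds serially diluted, triplicate samples; 37 °C, 20 h. MIC read visually as lowest concentration with no visible growth; mean of triplicate determinations reported.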

[3] = tested on: Staphylococcus aureus; assay: Antibacterial activity against methicillin-resistant Staphylococcus aureus USA300 NRS384 clinical isolate after 20 hrs by broth microdilution method; format: functional; settings: USA300 NRS384, 20 h; outline: as §1
[4] = tested on: Staphylococcus aureus; assay: Antibacterial activity against methicillin-resistant Staphylococcus aureus USA300 NRS384 clinical isolate preincubated followed by bacterial subculturing for 2 weeks; format: functional
[5] = tested on: Staphylococcus aureus; assay: Bactericidal activity against methicillin-resistant Staphylococcus aureus USA300 NRS384 clinical isolate after 18 hrs by broth microdilution method; format: functional; settings: USA300 NRS384, 18 h
Outline: (§2)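 From MIC wells without visible growth, 5 uL spotted onto Tryptic soy agar, incubated 37 °C for at least 18 h; MBC taken as lowest concentration giving 99.9% growth inhibition.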

[6] = tested on: Staphylococcus aureus; assay: Antibacterial activity against methicillin-resistant Staphylococcus aureus USA400 NRS123 clinical isolate preincubated followed by bacterial subculturing for 2 weeks; format: functional
[7] = tested on: HaCaT; assay: Cytotoxicity against human HaCaT cells up to 64 ug/ml after 2 hrs by MTS assay; format: cell-based
Outline: (§3)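 Keratinocytes grown in DMEM with 10% FBS at 37 °C, 5% CO2; exposed in triplicate to 8, 16, 32 and 64 µg/mL for 2 h. DMSO-matched controls. MTS added for 4 h, absorbance at 490 nm. Viability expressed as % of DMSO-treated cells (mean of triplicate ± SD); one-way ANOVA with Dunnett's test, P < 0.05.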

[8] = tested on: Staphylococcus aureus; assay: Antibacterial activity against vancomycin-resistant Staphylococcus aureus VRSA4 after 20 hrs by broth microdilution method; format: functional; settings: VRSA4, 20 h; outline: as §1
[9] = tested on: Staphylococcus aureus; assay: Bactericidal activity against methicillin-resistant Staphylococcus aureus USA400 NRS123 clinical isolate after 18 hrs by broth microdilution method; format: functional; settings: USA400 NRS123, 18 h; outline: as §2
[10] = tested on: Staphylococcus aureus; assay: Antibacterial activity against methicillin-resistant Staphylococcus aureus USA100 NRS382 clinical isolate after 20 hrs by broth microdilution method; format: functional; settings: USA100 NRS382, 20 h; outline: as §1
[11] = tested on: Staphylococcus aureus; assay: Bactericidal activity against methicillin-resistant Staphylococcus aureus USA200 NRS383 clinical isolate after 18 hrs by broth microdilution method; format: functional; settings: USA200 NRS383, 18 h; outline: as §2
[12] = tested on: Staphylococcus aureus; assay: Antibacterial activity against methicillin-resistant Staphylococcus aureus USA200 NRS383 clinical isolate after 20 hrs by broth microdilution method; format: functional; settings: USA200 NRS383, 20 h; outline: as §1
[13] = tested on: Staphylococcus aureus; assay: Antibacterial activity against vancomycin-resistant Staphylococcus aureus VRSA10 after 20 hrs by broth microdilution method; format: functional; settings: VRSA10, 20 h; outline: as §1
[14] = tested on: Staphylococcus aureus; assay: Antibacterial activity against methicillin-resistant Staphylococcus aureus USA100 NRS382 clinical isolate preincubated followed by bacterial subculturing for 2 weeks; format: functional
[15] = tested on: Staphylococcus aureus; assay: Bactericidal activity against methicillin-resistant Staphylococcus aureus USA100 NRS382 clinical isolate after 18 hrs by broth microdilution method; format: functional; settings: USA100 NRS382, 18 h; outline: as §2
[16] = tested on: Staphylococcus aureus; assay: Bactericidal activity against Staphylococcus aureus RN4220 NRS107 clinical isolate after 18 hrs by broth microdilution method; format: functional; settings: RN4220 NRS107, 18 h; outline: as §2
[17] = tested on: Staphylococcus aureus; assay: Bactericidal activity against vancomycin-resistant Staphylococcus aureus VRSA10 after 18 hrs by broth microdilution method; format: functional; settings: VRSA10, 18 h; outline: as §2
[18] = tested on: Staphylococcus aureus; assay: Bactericidal activity against vancomycin-resistant Staphylococcus aureus VRSA4 after 18 hrs by broth microdilution method; format: functional; settings: VRSA4, 18 h; outline: as §2
[19] = tested on: Staphylococcus aureus; assay: Antibacterial activity against methicillin-resistant Staphylococcus aureus USA400 NRS123 clinical isolate after 20 hrs by broth microdilution method; format: functional; settings: USA400 NRS123, 20 h; outline: as §1
[20] = tested on: Staphylococcus aureus; assay: Bactericidal activity against methicillin-resistant Staphylococcus aureus USA400 assessed as time required to reduce log10CFU of bacterial load at 4 times MIC by time kill assay; format: functional
[21] = tested on: Staphylococcus aureus; assay: Bactericidal activity against methicillin-resistant Staphylococcus aureus USA400 NRS123 clinical isolate assessed as disruption of bacterial membrane by measuring leakage of 280 nM absorbing material at 5 times MIC after 30 mins by spectrophotometric method; format: functional
[22] = tested on: J774; assay: Cytotoxicity against mouse J774 cells at 8 ug/ml after 24 hrs by MTS assay; format: cell-based; settings: j774, 24 h
Outline: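 Murine macrophages cultured in DMEM plus 10% FBS, 37 °C, 5% CO2; compounds at 8, 16, 32, 64 µg/mL in triplicate for 24 h against DMSO-matched controls. MTS reagent 4 h, read at OD490. Viability as % of DMSO control (triplicate mean ± SD); one-way ANOVA, Dunnett's post hoc, P < 0.05.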

[23] = tested on: HaCaT; assay: Cytotoxicity against human HaCaT cells up to 32 ug/ml after 2 hrs by MTS assay; format: cell-based; outline: as §3
[24] = tested on: Staphylococcus aureus; assay: Bactericidal activity against methicillin-resistant Staphylococcus aureus USA400 NRS123 clinical isolate assessed as disruption of bacterial membrane by measuring leakage of 260 nM absorbing material at 5 times MIC after 30 mins by spectrophotometric method; format: functional
[25] = Intrinsic clearance in human liver microsomes in absence of NADPH by LC-MS/MS method; format: ADME, microsome; settings: read-out: CLH
[26] = Intrinsic clearance in human liver microsomes in presence of NADPH by LC-MS/MS method; format: ADME, microsome; settings: read-out: CLH
[27] = Apparent permeability across apical to basolateral side in human Caco2 cells at 10 uM after 2 hrs by LC-MS/MS method; format: ADME, cell-based; settings: Caco-2
[28] = Apparent permeability across basolateral to apical side in human Caco2 cells at 10 uM after 2 hrs by LC-MS/MS method; format: ADME, cell-based; settings: Caco-2
[29] = tested on: Staphylococcus aureus; assay: Antibacterial activity against methicillin-resistant Staphylococcus aureus USA400 infected in Caenorhabditis elegans AU37 harboring (sek-1(km4);glp-4(bn2)I) mutant assessed as reduction in colony forming units at 10 ug/ml after 20 hrs by microscopic method relative to control; format: functional; set-up: scale not given: the % may be the effect or the level left
Outline: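 C. elegans AU37 L4/adult worms infected on MRSA USA400 lawn 6 h, washed in M9; 15-25 worms per well treated with 10 µg/mL in triplicate for 20 h, PBS negative control; worms lysed with silicon carbide, plated on TSA with 5 µg/mL nalidixic acid, 37 °C 18 h; CFU per worm, Student's t-test with Holm-Sidak correction.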

[30] = tested on: Staphylococcus aureus; assay: Bactericidal activity against methicillin-resistant Staphylococcus aureus USA400 infected in mouse J774 cells assessed as reduction in colony forming units at 16 ug/ml after 24 hrs by time kill assay relative to control; format: functional
Outline: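 J774 murine macrophages in DMEM/10% FBS infected with MRSA USA400 at MOI ~100:1 for 1 h, extracellular bacteria killed with gentamicin 50 µg/mL; treated at 16 µg/mL in triplicate; after 4, 8 or 24 h cells washed, lysed with 0.1% Triton X-100, plated for CFU; percent reduction versus untreated, t-test.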

[31] = Half life in human liver microsomes in presence of NADPH by LC-MS/MS method; format: ADME, microsome
[32] = Half life in human liver microsomes in absence of NADPH by LC-MS/MS method; format: ADME, microsome

Compound | Activity [1] | MIC [2] [µg/mL] | MIC [3] [µg/mL] | Activity [4] | MBC [5] [µg/mL] | Activity [6] | MIC [8] [µg/mL] | MBC [9] [µg/mL] | MIC [10] [µg/mL] | MBC [11] [µg/mL] | MIC [12] [µg/mL] | MIC [13] [µg/mL] | Activity [14] | MBC [15] [µg/mL] | MBC [16] [µg/mL] | MBC [17] [µg/mL] | MBC [18] [µg/mL] | MIC [19] [µg/mL] | Time [20] | Activity [21] | also measured
CCCCCOc1ccc(NC(=O)Nc2ccc(/C(C)=N/NC(=N)N)cc2)cc1 | Active | 4 (≈ 10.1 µM) | 4 (≈ 10.1 µM) | Active | 4 (≈ 10.1 µM) | Active | 4 (≈ 10.1 µM) | 16 (≈ 40.4 µM) | 4 (≈ 10.1 µM) | 4 (≈ 10.1 µM) | 4 (≈ 10.1 µM) | 4 (≈ 10.1 µM) | Active | 4 (≈ 10.1 µM) | 8 (≈ 20.2 µM) | 8 (≈ 20.2 µM) | 4 (≈ 10.1 µM) | 4 (≈ 10.1 µM) |  |  | Activity [7]: Non-Toxic
C/C(=N\NC(=N)N)c1ccc(NC(=O)Nc2ccc(OCCC(C)C)cc2)cc1 | Active | 2 (≈ 5.04 µM) | 2 (≈ 5.04 µM) | Active | 4 (≈ 10.1 µM) | Active | 4 (≈ 10.1 µM) | 4 (≈ 10.1 µM) | 4 (≈ 10.1 µM) | 4 (≈ 10.1 µM) | 2 (≈ 5.04 µM) | 2 (≈ 5.04 µM) | Active | 4 (≈ 10.1 µM) | 4 (≈ 10.1 µM) | 4 (≈ 10.1 µM) | 4 (≈ 10.1 µM) | 2 (≈ 5.04 µM) | <=4 hr | inactive | Activity [22]: Toxic; Activity [23]: Non-Toxic; Activity [24]: inactive
CC(=O)CC(c1ccccc1)c1c(O)c2ccccc2oc1=O (stereo not given) [WARFARIN] |  |  |  |  |  |  |  |  |  |  |  |  |  |  |  |  |  |  |  |  | microsomal CLint [25]: < 9.6 µL/min/mg; microsomal CLint [26]: < 9.6 µL/min/mg; Papp A→B at 2 h, 10 µM [27]: 27.7 ×10⁻⁶ cm/s; Papp B→A at 2 h, 10 µM [28]: 20.3 ×10⁻⁶ cm/s
CN[C@H](CC(C)C)C(=O)N[C@H]1C(=O)N[C@@H](CC(N)=O)C(=O)N[C@H]2C(=O)N[C@H]3C(=O)N[C@H](C(=O)N[C@H](C(=O)O)c4cc(O)cc(O)c4-c4cc3ccc4O)[C@H](O)c3ccc(c(Cl)c3)Oc3cc2cc(c3O[C@@H]2O[C@H](CO)[C@@H](O)[C@H](O)[C@H]2O[C@H]2C[C@](C)(N)[C@H](O)[C@H](C)O2)Oc2ccc(cc2Cl)[C@H]1O [VANCOMYCIN] |  |  |  |  | 1 (≈ 0.69 µM) |  | > 128 | 0.5 (≈ 0.345 µM) | < 1 | 0.5 (≈ 0.345 µM) |  | > 128 |  | < 1 | 1 (≈ 0.69 µM) | > 128 | > 128 |  | 24 h | inactive | Activity [29]: 25%; Activity [30]: inactive; Activity [24]: inactive
Cc1ncc2n1-c1ccc(Cl)cc1C(c1ccccc1F)=NC2 [MIDAZOLAM] |  |  |  |  |  |  |  |  |  |  |  |  |  |  |  |  |  |  |  |  | microsomal CLint [25]: < 9.6 µL/min/mg; half-life [31]: 5.7 min; microsomal CLint [26]: 402 µL/min/mg; half-life [32]: > 240 min
